Measurements as given in ChEMBL document CHEMBL2163267, “Novel N-linked aminopiperidine inhibitors of bacterial topoisomerase type II with reduced pK(a): antibacterial agents with an improved safety profile” (J Med Chem, 2012).
≈ marks a conversion by molar mass, not a printed value.

Legend:
[1] = Half life in Beagle dog at 10 mg/kg, iv administered as infusion and po; format: ADME, organism-based, Canis lupus familiaris; design: dose 10 mg/kg, route oral; settings: in vivo
Staphylococcus aureus [2] = test: Antibacterial activity against methicillin-resistant Staphylococcus aureus ARC 1692 in ABT-treated CD1 mouse neutropenic thigh infection model assessed as reduction in log10 CFU per gram of thigh at 20 mg/kg/day, ip qd starting 2 hrs post-infection measured after 24 hrs; format: functional; settings: route intraperitoneal
Canis familiaris = test: Volume of distribution in Beagle dog at 10 mg/kg, iv administered as infusion and po; format: ADME, organism-based, Canis lupus familiaris; design: dose 10 mg/kg, route oral; settings: in vivo
How it was run: (§1)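 Single iv dose (3 mg/kg bolus, or 10 mg/kg infusion, per line). Rats in groups of three, bolus via cannulated jugular vein. Male beagle dogs (n = 3), iv as 15 min infusion, sampled 0 to 24 h. Serial whole-blood samples taken at time intervals. Plasma levels measured by LC-MS/MS. Parameters estimated by non-compartmental analysis.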

Mus musculus [3] = test: AUC (infinity) in CD1 mouse infected with methicillin-resistant Staphylococcus aureus ARC 1692 at 60 mg/kg/day, ip; format: ADME, organism-based, Plasma; design: dose 60 mg/kg/day, time infinity, route intraperitoneal; settings: in vivo
[4] = target: T1, Voltage-gated inwardly rectifying potassium channel KCNH2 (Homo sapiens, UniProt Q12809); test: Displacement of [3H]-astemizole from human ERG expressed in HEK293 cells after 60 mins by liquid scintillation counter; format: cell-based
T1 sequence (Q12809 whole entry): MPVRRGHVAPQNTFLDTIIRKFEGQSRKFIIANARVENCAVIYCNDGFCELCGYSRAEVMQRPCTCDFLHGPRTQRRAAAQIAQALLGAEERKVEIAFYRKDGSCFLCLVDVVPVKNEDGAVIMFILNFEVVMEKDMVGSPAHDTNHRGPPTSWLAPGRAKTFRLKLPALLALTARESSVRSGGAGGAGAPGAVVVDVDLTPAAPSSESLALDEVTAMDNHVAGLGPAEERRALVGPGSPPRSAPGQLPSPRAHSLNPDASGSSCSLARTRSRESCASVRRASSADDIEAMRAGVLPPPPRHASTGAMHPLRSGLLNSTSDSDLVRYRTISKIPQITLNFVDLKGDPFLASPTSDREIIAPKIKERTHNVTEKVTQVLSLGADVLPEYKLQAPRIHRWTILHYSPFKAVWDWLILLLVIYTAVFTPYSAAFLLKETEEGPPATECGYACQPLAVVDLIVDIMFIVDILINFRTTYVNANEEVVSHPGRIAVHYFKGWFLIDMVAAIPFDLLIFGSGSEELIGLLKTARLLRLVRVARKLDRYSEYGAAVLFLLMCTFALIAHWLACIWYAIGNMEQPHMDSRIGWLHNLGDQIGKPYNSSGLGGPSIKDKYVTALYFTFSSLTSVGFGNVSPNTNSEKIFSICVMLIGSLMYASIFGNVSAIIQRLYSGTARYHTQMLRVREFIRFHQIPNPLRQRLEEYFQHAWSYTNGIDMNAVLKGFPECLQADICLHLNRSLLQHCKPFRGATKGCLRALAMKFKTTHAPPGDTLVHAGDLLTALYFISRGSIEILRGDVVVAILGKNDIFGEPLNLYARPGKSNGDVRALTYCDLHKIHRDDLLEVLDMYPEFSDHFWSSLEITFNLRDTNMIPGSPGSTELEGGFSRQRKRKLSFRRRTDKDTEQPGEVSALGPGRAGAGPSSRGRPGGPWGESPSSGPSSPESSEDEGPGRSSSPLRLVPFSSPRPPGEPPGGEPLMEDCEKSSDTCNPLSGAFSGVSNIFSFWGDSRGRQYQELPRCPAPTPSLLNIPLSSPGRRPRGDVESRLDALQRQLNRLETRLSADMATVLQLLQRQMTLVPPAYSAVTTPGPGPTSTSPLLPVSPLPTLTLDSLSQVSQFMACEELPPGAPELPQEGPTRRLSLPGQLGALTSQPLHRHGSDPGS

Pseudomonas aeruginosa = test: Antibacterial activity against Pseudomonas aeruginosa PAO1 after 18 to 24 hrs by CLSI broth microdilution method; format: functional
[5] = Oral bioavailability in Wistar Han rat at 10 mg/kg; format: ADME, organism-based; settings: in vivo
How it was run: (§2)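 Bioavailability from a 10 mg/kg oral dose, by gavage in rats (groups of three) or orally in male beagle dogs (n = 3). Plasma sampled serially over time (dogs 0 to 24 h). Levels measured by LC-MS/MS and referenced to iv dosing. Parameters from non-compartmental analysis.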

[6] = Half life in Wistar Han rat at 10 mg/kg, iv administered as infusion and po; format: ADME, organism-based; design: dose 10 mg/kg, route oral; settings: in vivo
[7] = Dissociation constant, pKa of the compound by pH metric assay; format: physicochemical
How it was run: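 pH-metric titration on an automated titrator, run in triplicate. Accuracy about 0.02 log units.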

Cavia porcellus = test: Cardiotoxicity in iv dosed guinea pig assessed as change in MAPD90 at 67 uM total plasma concentration; format: toxicity, organism-based; settings: in vivo
How it was run: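 Male guinea pigs anaesthetized with Nembutal, tracheotomized and mechanically ventilated. Compound given iv in two 17 min infusion periods with cardiac pacing. Monophasic action potential recorded continuously and MAPD90 taken. Blood drawn at each dose level for plasma concentration. Vehicle controls run in separate cohorts; n = 6.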

Staphylococcus aureus [8] = test: Antibacterial activity against methicillin-resistant Staphylococcus aureus ARC 1692 in ABT-treated CD1 mouse neutropenic thigh infection model assessed as reduction in log10 CFU per gram of thigh at 40 mg/kg/day, ip qd starting 2 hrs post-infection measured after 24 hrs; format: functional; settings: route intraperitoneal
Staphylococcus aureus [9] = test: Antibacterial activity against methicillin-resistant Staphylococcus aureus ARC 1692 in ABT-treated CD1 mouse neutropenic thigh infection model assessed as reduction in log10 CFU per gram of thigh at 60 mg/kg/day, ip qd starting 2 hrs post-infection measured after 24 hrs; format: functional; settings: route intraperitoneal
[10] = Inhibition of Escherichia coli DNA topoisomerase 4 subunit ParC/DNA topoisomerase 4 subunit ParE ATPase activity after 24 hrs by malachite green staining-based colorimetric assay
Staphylococcus aureus [11] = test: Antibacterial activity against linezolid-resistant Staphylococcus aureus ARC 3583 after 18 to 24 hrs by CLSI broth microdilution method; format: functional
How it was run: (§3)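 CLSI broth microdilution in Mueller Hinton Broth 2. Inocula prepared from blood agar plates grown at 35 °C for 18–24 h. Compound in DMSO, 2% DMSO final, 11 doubling dilutions from 64 to 0.06 μg/mL. Plates read at 620 nm.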

[12] = AUC in Wistar Han rat at 10 mg/kg, iv administered as infusion; format: ADME, organism-based; design: dose 10 mg/kg, route intravenous; settings: plasma; how it was run: as §1
Staphylococcus aureus [13] = test: Antibacterial activity against community acquired methicillin-resistant Staphylococcus aureus ARC 3189 after 18 to 24 hrs by CLSI broth microdilution method; format: functional; how it was run: as §3
[14] = Intrinsic clearance in Beagle dog hepatocytes measured per 10^6 cells; format: ADME, cell-based, Canis lupus familiaris, Hepatocyte; settings: read-out: CLH
Staphylococcus aureus [15] = test: Antibacterial activity against hospital acquired methicillin-resistant Staphylococcus aureus ARC 1692 after 18 to 24 hrs by CLSI broth microdilution method; format: functional; how it was run: as §3
Rattus norvegicus = test: Volume of distribution in Wistar Han rat at 10 mg/kg, iv administered as infusion and po; format: ADME, organism-based; design: dose 10 mg/kg, route oral; settings: in vivo; how it was run: as §1
Mus musculus [16] = test: AUC (infinity) in CD1 mouse infected with methicillin-resistant Staphylococcus aureus ARC 1692 at 40 mg/kg/day, ip; format: ADME, organism-based, Plasma; design: dose 40 mg/kg/day, time infinity, route intraperitoneal; settings: in vivo
Streptococcus pneumoniae = test: Antibacterial activity against penicillin-susceptible Streptococcus pneumoniae D39 after 18 to 24 hrs by CLSI broth microdilution method; format: functional
[17] = AUC in Beagle dog at 10 mg/kg, iv administered as infusion; format: ADME, organism-based, Canis lupus familiaris; design: dose 10 mg/kg, route intravenous; settings: plasma; how it was run: as §1
Staphylococcus aureus [18] = test: Antibacterial activity against vancomycin-resistant Staphylococcus aureus ARC 3186 after 18 to 24 hrs by CLSI broth microdilution method; format: functional; how it was run: as §3
Escherichia coli = test: Antibacterial activity against Escherichia coli W3110 after 18 to 24 hrs by CLSI broth microdilution method; format: functional
[19] = Intrinsic clearance in Wistar Han rat hepatocytes measured per 10^6 cells; format: ADME, cell-based, Hepatocyte; settings: read-out: CLH
Staphylococcus aureus [20] = test: Antibacterial activity against methicillin-susceptible Staphylococcus aureus after 18 to 24 hrs by CLSI broth microdilution method; format: functional
[21] = Oral bioavailability in Beagle dog at 10 mg/kg; format: ADME, organism-based, Canis lupus familiaris; settings: in vivo; how it was run: as §2
[22] = Octanol-phosphate buffer partition coefficient, log D of the compound at pH 7.4 by shake flask method; format: physicochemical
How it was run: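 Shake-flask partition between n-octanol and 10 mM phosphate buffer at pH 7.4. Shaken 1 h at 1200 rpm to reach equilibrium. Phases analysed by LC/UV, with MS for mass confirmation.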

[23] = Intrinsic clearance in human hepatocytes measured per 10^6 cells; format: ADME, cell-based, Hepatocyte; settings: read-out: CLH
[24] = target: T1, Voltage-gated inwardly rectifying potassium channel KCNH2; test: Inhibition of human ERG by Ionworks assay
[25] = Fraction unbound in human plasma at 10 uM by equilibrium dialysis method; format: ADME, cell-free
How it was run: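 Equilibrium dialysis. Compound at 10 μM in the plasma (donor) chamber against phosphate buffer, rotated at 37 °C for 16 h. Drug in the plasma and buffer samples quantified by LC-MS/MS after methanol protein precipitation with internal standard. Standard curve 10 nM to 10 μM.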

Mus musculus [26] = test: AUC (infinity) in CD1 mouse infected with methicillin-resistant Staphylococcus aureus ARC 1692 at 20 mg/kg/day, ip; format: ADME, organism-based, Plasma; design: dose 20 mg/kg/day, time infinity, route intraperitoneal; settings: in vivo
Mus musculus [27] = test: AUC (infinity) in CD1 mouse infected with methicillin-resistant Staphylococcus aureus ARC 1692 at 80 mg/kg/day, ip; format: ADME, organism-based, Plasma; design: dose 80 mg/kg/day, time infinity, route intraperitoneal; settings: in vivo
Staphylococcus aureus [28] = test: Antibacterial activity against methicillin-resistant Staphylococcus aureus ARC 1692 in ABT-treated CD1 mouse neutropenic thigh infection model assessed as reduction in log10 CFU per gram of thigh at 80 mg/kg/day, ip qd starting 2 hrs post-infection measured after 24 hrs; format: functional; settings: route intraperitoneal

Compound | half-life [1] | Vd (Canis familiaris) | MIC (Pseudomonas aeruginosa) | pKa [7] | log10cfu (Staphylococcus aureus [8]) | IC50 [10] | MIC (Staphylococcus aureus [11]) | AUC [12] | MIC (Staphylococcus aureus [13]) | hepatocyte CLint [14] | MIC (Staphylococcus aureus [15]) | Vd (Rattus norvegicus) | AUC (Mus musculus [16]) | MIC (Streptococcus pneumoniae) | AUC [17] | MIC (Staphylococcus aureus [18]) | MIC (Escherichia coli) | hepatocyte CLint [19] | MIC (Staphylococcus aureus [20]) | logD [22] | other results
N#Cc1ccc2ccc(=O)n(CCN3CC[C@H](NCc4cc5c(cn4)OCCO5)[C@H](F)C3)c2c1 | 3.4 h | 1.5 L/kg | > 8 µg/mL | 7.03 | 1 | 0.048 µM | 0.125 µg/mL (≈ 0.27 µM) | 3100 ng·h/mL | 0.06 µg/mL (≈ 0.129 µM) | 4.5 µL/min/1e6 cells | 0.125 µg/mL (≈ 0.27 µM) | 3 L/kg | 37 µg/h/mL | 0.13 µg/mL (≈ 0.28 µM) | 27000 ng·h/mL | 0.015 µg/mL (≈ 0.0324 µM) | 4 µg/mL (≈ 8.63 µM) | 13 µL/min/1e6 cells | 0.06 µg/mL (≈ 0.129 µM) | 0.96 | log10cfu (Staphylococcus aureus [2]): 0.1; AUC (Mus musculus [3]): 53 µg/h/mL; IC50 [4]: > 200 µM; bioavailability [5]: 18%; half-life [6]: 0.9 h; Activity (Cavia porcellus): Non-toxic; log10cfu (Staphylococcus aureus [9]): 1.5; bioavailability [21]: 60%; hepatocyte CLint [23]: 5.2 µL/min/1e6 cells; IC50 [24]: 233 µM; fraction unbound at 10 µM [25]: 0.25; AUC (Mus musculus [26]): 18 µg/h/mL
N#Cc1ccc2ccc(=O)n(CCN3CC[C@@H](NCc4ccc5c(n4)NC(=O)CO5)[C@@H](F)C3)c2c1 | 5.4 h | 1.7 L/kg | 8 µg/mL (≈ 16.8 µM) | 7.28 |  | 0.011 µM |  | 2500 ng·h/mL |  | 8.6 µL/min/1e6 cells |  | 3 L/kg |  | 0.25 µg/mL (≈ 0.525 µM) | 25000 ng·h/mL |  | 1 µg/mL (≈ 2.1 µM) | 14 µL/min/1e6 cells | 0.06 µg/mL (≈ 0.126 µM) | 0.66 | hepatocyte CLint [23]: 2 µL/min/1e6 cells; fraction unbound at 10 µM [25]: 0.2
C[C@H]1COc2c(N3CCN(C)CC3)c(F)cc3c(=O)c(C(=O)O)cn1c23.C[C@H]1COc2c(N3CCN(C)CC3)c(F)cc3c(=O)c(C(=O)O)cn1c23.O [LEVOFLOXACIN] |  |  |  |  | 0.3 |  | > 16 µg/mL |  | 8 µg/mL |  | 0.125 µg/mL |  | 4 µg/h/mL |  |  | 16 µg/mL |  |  |  |  | AUC (Mus musculus [27]): 11 µg/h/mL; log10cfu (Staphylococcus aureus [28]): 1.4
